{
  "source": "the M2OR odorant receptor database",
  "data": [
    {"molecular_target": "T1, OR1A1 (Homo sapiens) (UniProt Q9P1Q5)", "T1 sequence (whole entry)": "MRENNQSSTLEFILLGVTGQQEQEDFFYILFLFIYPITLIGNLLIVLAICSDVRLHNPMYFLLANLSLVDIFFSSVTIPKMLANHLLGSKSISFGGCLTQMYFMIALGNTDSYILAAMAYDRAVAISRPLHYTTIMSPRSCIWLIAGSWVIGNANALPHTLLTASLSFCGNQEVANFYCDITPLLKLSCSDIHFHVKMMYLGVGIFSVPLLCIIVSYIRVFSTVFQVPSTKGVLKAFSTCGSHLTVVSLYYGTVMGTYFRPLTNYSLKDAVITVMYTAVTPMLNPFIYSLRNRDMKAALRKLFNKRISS", "settings": "stereoisomer not certain", "in_short": "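Each receptor–molecule pair is labelled responsive or non-responsive (inactive) according to whether the original authors judged the measured signal statistically different from baseline. The data were taken from the main text and supplementary material of published papers and checked for typos and inconsistencies. Assay methods differed by source, with transient luciferase assays in mammalian cell lines being common.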", "values": [
      {"smiles": "CC(C)c1ccc(C=O)cc1", "odorant receptor agonist call": "inactive"},
      {"smiles": "CCCSSCCC", "odorant receptor agonist call": "inactive"},
      {"smiles": "CCC(=O)C1=NCCC1", "odorant receptor agonist call": "inactive"},
      {"smiles": "CC=Cc1ccc(OC)cc1", "odorant receptor agonist call": "active"},
      {"smiles": "CCCCOC(=O)C(C)OC(=O)CCC", "note": "(stereo unspecified)", "odorant receptor agonist call": "inactive"},
      {"smiles": "O=c1ccc2ccccc2o1", "odorant receptor agonist call": "inactive"},
      {"smiles": "CCCC=CC=O", "odorant receptor agonist call": "inactive"},
      {"smiles": "CC1=CCC(C(C)(C)S)CC1", "note": "(stereo unspecified)", "odorant receptor agonist call": "inactive"},
      {"smiles": "CCC(C)c1nccnc1OC", "note": "(stereo unspecified)", "odorant receptor agonist call": "inactive"},
      {"smiles": "CCCCCOC(=O)CCCCC", "odorant receptor agonist call": "inactive"},
      {"smiles": "CCCCCC=CC=O", "odorant receptor agonist call": "inactive"},
      {"smiles": "CC1(C)C2CC=C(C=O)C1C2", "note": "(stereo unspecified)", "odorant receptor agonist call": "inactive"},
      {"smiles": "CCc1cccc(O)c1", "odorant receptor agonist call": "inactive"},
      {"smiles": "CC(C)=CC1CC(C)CCO1", "note": "(stereo unspecified)", "odorant receptor agonist call": "inactive"},
      {"smiles": "CCCSSSCCC", "odorant receptor agonist call": "inactive"},
      {"smiles": "COc1cccc(OC)c1O", "odorant receptor agonist call": "inactive"},
      {"smiles": "COC(=O)C(C)C", "odorant receptor agonist call": "inactive"},
      {"smiles": "C1CCNC1", "odorant receptor agonist call": "inactive"},
      {"smiles": "CCCCOC=O", "odorant receptor agonist call": "inactive"},
      {"smiles": "CCCCCCC1CCC(=O)O1", "note": "(stereo unspecified)", "odorant receptor agonist call": "inactive"},
      {"smiles": "CCCCC(=O)OCC", "odorant receptor agonist call": "inactive"},
      {"smiles": "CCC(C)C=O", "note": "(stereo unspecified)", "odorant receptor agonist call": "inactive"},
      {"smiles": "COc1ccc2ccc(=O)oc2c1", "odorant receptor agonist call": "inactive"},
      {"smiles": "CCCC(S)CCO", "note": "(stereo unspecified)", "odorant receptor agonist call": "inactive"},
      {"smiles": "CC(=O)C=CC1C(C)=CCCC1(C)C", "note": "(stereo unspecified)", "odorant receptor agonist call": "inactive"},
      {"smiles": "C=Cc1ccc(O)c(OC)c1", "odorant receptor agonist call": "inactive"},
      {"smiles": "C=CC(C)(O)CCC=C(C)CCC=C(C)C", "note": "(stereo unspecified)", "odorant receptor agonist call": "active"},
      {"smiles": "CCOC(=O)C=Cc1ccccc1", "odorant receptor agonist call": "inactive"},
      {"smiles": "CC1CCC(C(C)C)C(=O)C1", "note": "(stereo unspecified)", "odorant receptor agonist call": "active"},
      {"smiles": "CCCC(C)=O", "odorant receptor agonist call": "inactive"},
      {"smiles": "C=C(C)C1CC=C(C)C(OC(C)=O)C1", "note": "(stereo unspecified)", "odorant receptor agonist call": "inactive"},
      {"smiles": "CCC=CCCCCCC=O", "odorant receptor agonist call": "active"},
      {"smiles": "CCCCCCCC(=O)[O-].[H+]", "odorant receptor agonist call": "inactive"},
      {"smiles": "CCCCCC(=O)OCC", "odorant receptor agonist call": "active"},
      {"smiles": "CC(=O)CC(C)(C)S", "odorant receptor agonist call": "inactive"},
      {"smiles": "C=CC(O)CCCCC", "note": "(stereo unspecified)", "odorant receptor agonist call": "active"}
    ]}
  ]
}
